Assay results taken from ChEMBL document CHEMBL1138348, “A p-[18F]fluoroethoxyphenyl bicyclic nucleoside analogue as a potential positron emission tomography imaging agent for varicella-zoster virus thymidine kinase gene expression” (J Med Chem, 2007).

Columns and labels:
[1] = Inhibition of Varicella zoster virus thymidine kinase; parameters: species or system Human alphaherpesvirus 3
In short: (§1)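 Purified recombinant VZV TK (7.75 ng), HSV-1 TK (226 ng) or human cytosolic TK-1 (455 ng) in 50 mM Tris-HCl pH 8.0, 2.5 mM MgCl2, 10 mM DTT, 2.5 mM ATP, 1 mg/mL BSA, 10 mM NaF, with 1 µM final [CH3-3H]dThd substrate. Incubated 30 min at 37 °C with varied compound concentrations; the reaction was linear over this time. Product bound on DE-81 filters, washed, and counted by liquid scintillation. Result reported as IC50.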

[2] = Inhibition of HSV1 thymidine kinase; parameters: species or system Human alphaherpesvirus 1; in short: as §1
[3] = target: T1, Thymidine kinase, cytosolic (Homo sapiens, UniProt P04183); test: Inhibition of human cytosolic thymidine kinase 1; in short: as §1
T1 sequence (P04183 whole entry): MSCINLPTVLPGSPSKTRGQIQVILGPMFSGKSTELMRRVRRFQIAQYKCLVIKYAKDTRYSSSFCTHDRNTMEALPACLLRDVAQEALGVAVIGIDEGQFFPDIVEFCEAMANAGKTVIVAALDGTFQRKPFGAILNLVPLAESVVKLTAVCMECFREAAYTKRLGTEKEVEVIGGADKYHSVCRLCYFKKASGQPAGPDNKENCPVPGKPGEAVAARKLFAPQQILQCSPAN

Compound	IC50 [1]	IC50 [2]	IC50 [3]
O=c1nc2oc(-c3cccc(OCCCCCCF)c3)cc2cn1[C@H]1C[C@H](O)[C@@H](CO)O1	> 500 µM	> 500 µM	> 500 µM
COc1ccc(-c2cc3cn([C@H]4C[C@H](O)[C@@H](CO)O4)c(=O)nc3o2)cc1	1.5 µM	> 500 µM	> 500 µM
O=c1nc2oc(-c3ccc(OCCF)cc3)cc2cn1[C@H]1C[C@H](O)[C@@H](CO)O1	4.2 µM	> 500 µM	> 500 µM
O=c1nc2oc(-c3ccc(O)cc3)cc2cn1[C@H]1C[C@H](O)[C@@H](CO)O1	0.4 µM	> 500 µM	> 500 µM
